# Tests used:
# [1] = target: T1, Endothelin-1 receptor (Sus scrofa, UniProt Q29010); experiment: Binding affinity towards endothelin A receptor in porcine aortic smooth muscle membranes.
# T1 sequence (Q29010 whole entry): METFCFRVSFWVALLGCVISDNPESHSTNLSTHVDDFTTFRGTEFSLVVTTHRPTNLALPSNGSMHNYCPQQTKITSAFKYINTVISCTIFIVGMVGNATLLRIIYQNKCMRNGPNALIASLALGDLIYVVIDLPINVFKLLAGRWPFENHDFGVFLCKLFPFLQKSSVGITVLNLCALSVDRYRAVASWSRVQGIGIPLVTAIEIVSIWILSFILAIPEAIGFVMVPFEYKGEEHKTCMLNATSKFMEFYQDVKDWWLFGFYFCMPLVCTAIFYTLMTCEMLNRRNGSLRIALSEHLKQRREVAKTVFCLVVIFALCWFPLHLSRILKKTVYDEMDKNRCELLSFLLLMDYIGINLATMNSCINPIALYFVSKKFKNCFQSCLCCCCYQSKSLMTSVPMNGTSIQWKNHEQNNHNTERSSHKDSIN
# How it was run: (§1)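 Competitive binding in porcine membranes: aortic smooth muscle for ETA and cerebellum for ETB, run by a previously reported method. Variation was generally within 10%.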
# [2] = target: T2, Endothelin receptor type B (Sus scrofa, UniProt P35463); experiment: Binding affinity towards endothelin B receptor in porcine cerebellum membranes; format: cell membranes, Membrane; how it was run: as §1
# T2 sequence (P35463 whole entry): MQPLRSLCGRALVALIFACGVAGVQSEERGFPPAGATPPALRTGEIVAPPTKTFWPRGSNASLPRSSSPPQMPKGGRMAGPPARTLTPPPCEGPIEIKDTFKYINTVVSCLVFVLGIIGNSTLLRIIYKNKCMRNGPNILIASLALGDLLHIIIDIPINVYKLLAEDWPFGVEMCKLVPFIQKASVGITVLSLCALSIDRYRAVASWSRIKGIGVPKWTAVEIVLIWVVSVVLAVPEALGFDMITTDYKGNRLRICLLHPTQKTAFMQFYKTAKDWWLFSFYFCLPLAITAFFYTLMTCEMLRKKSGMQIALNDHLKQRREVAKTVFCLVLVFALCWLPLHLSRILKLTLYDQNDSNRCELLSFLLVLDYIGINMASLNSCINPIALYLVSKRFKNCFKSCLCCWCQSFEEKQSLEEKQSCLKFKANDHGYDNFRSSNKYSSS
# [3] = Ability to antagonize ET-A mediated vasoconstrictor activity in isolated porcine coronary arteries; format: functional; details: read-out: pA2 (converted)
# How it was run: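 Isolated porcine coronary artery rings were contracted with ET-1, an ETA-mediated response, following a reported method. Antagonism was quantified as a pA2 value.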
# [4] = target: T3, Endothelin-1 receptor (Homo sapiens, UniProt P25101); experiment: Binding affinity towards Endothelin A receptor in human neuroblastoma-derived cell line SK-N-MC membranes; format: cell-based
# T3 sequence (P25101 whole entry): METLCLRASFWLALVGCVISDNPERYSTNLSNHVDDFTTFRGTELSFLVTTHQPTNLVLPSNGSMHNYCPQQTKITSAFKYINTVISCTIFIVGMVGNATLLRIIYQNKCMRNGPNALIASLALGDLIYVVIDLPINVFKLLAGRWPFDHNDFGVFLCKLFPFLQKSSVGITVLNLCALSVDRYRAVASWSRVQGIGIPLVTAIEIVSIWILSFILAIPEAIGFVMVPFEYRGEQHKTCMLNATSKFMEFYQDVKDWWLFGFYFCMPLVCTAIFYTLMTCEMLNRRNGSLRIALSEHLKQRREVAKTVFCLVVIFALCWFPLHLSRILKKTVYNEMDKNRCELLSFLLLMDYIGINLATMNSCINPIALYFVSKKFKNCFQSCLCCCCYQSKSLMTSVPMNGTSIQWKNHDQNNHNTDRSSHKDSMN
# How it was run: (§2)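 Membrane binding assay on human receptors. ETA came from the neuroblastoma-derived line SK-N-MC and ETB from Girardi heart cells. Inhibition was expressed as IC50.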
# [5] = target: T4, Endothelin receptor type B (Homo sapiens, UniProt P24530); experiment: Binding affinity towards Endothelin B receptor in human girardi heart cell membranes; how it was run: as §2
# T4 sequence (P24530 whole entry): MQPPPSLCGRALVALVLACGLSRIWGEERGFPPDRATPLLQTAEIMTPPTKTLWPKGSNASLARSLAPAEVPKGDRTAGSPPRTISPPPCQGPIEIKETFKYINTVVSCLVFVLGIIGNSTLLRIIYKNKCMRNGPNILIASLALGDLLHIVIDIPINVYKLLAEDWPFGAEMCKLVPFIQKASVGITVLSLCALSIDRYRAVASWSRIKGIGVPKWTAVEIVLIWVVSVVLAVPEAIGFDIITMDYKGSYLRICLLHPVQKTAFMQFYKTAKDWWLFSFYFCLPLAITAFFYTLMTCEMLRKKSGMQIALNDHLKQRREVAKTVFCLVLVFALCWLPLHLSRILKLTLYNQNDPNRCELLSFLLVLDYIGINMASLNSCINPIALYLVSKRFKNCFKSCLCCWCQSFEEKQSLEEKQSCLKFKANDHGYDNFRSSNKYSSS
# [6] = Ability to antagonize ET-1 mediated constriction in rabbit pulmonary arteries; format: functional, Oryctolagus cuniculus
SMILES,IC50 [1],IC50 [2],also measured
CCCCCC[C@@H](NC(=O)[C@@H](Cc1c(Br)[nH]c2ccccc12)NC(=O)C(CC(C)C)NC(=O)N1[C@H](C)CCC[C@@H]1C)C(=O)O (stereo not given in full),110 nM,1900 nM,–
Cc1[nH]c2ccccc2c1C[C@H]1NC(=O)[C@H](CC(C)C)NC(=O)[C@@H](C(C)C)NC(=O)[C@@H]2CCCN2C(=O)[C@@H](CC(=O)O)NC1=O,51 nM,870 nM,–
O=C(O)C[C@H]1NC(=O)[C@@H](Cc2c(Br)[nH]c3ccccc23)NC(=O)[C@H](C2CC2)NC(=O)[C@@H](C2CCCC2)NC(=O)[C@@H]2CCCN2C1=O,4.9 nM,15 nM,Kb [3]: 31.6 nM; IC50 ([4]; sk-n-mc): 8.6 nM; IC50 ([5]; heart): 29 nM; pA2 [6]: 5.7
Cc1[nH]c2ccccc2c1C[C@H]1NC(=O)[C@H](C2CC2)NC(=O)[C@@H](C(C)C)NC(=O)[C@@H]2CCCN2C(=O)[C@@H](CC(=O)O)NC1=O,8.1 nM,270 nM,–
Cc1[nH]c2ccccc2c1C[C@H]1NC(=O)[C@H](C2CC2)NC(=O)[C@@H](C2CCCC2)NC(=O)[C@@H]2CCCN2C(=O)[C@@H](CC(=O)O)NC1=O,1.8 nM,59 nM,IC50 ([4]; sk-n-mc): 2.9 nM; IC50 ([5]; heart): 130 nM
CCCCC(NC(=O)[C@@H](Cc1c(Cl)[nH]c2ccccc12)NC(=O)C(NC(=O)N1[C@H](C)CCC[C@@H]1C)C(C)CC)C(=O)O (stereo not given in full),51 nM,4.6 nM,–
CC(C)CC(NC(=O)N1[C@H](C)CCC[C@@H]1C)C(=O)N[C@H](Cc1c(Br)[nH]c2ccccc12)C(=O)NC(Cc1cnc[nH]1)C(=O)O (stereo not given in full),3.8 nM,76 nM,–
CCCCC(NC(=O)[C@@H](Cc1c(Cl)[nH]c2ccccc12)NC(=O)C(NC(=O)N1[C@H](C)CCC[C@@H]1C)C(C)C)C(=O)O (stereo not given in full),33 nM,4.6 nM,–
CCCCC(NC(=O)[C@@H](Cc1c(Cl)[nH]c2ccccc12)NC(=O)C(CCCC)NC(=O)N1[C@H](C)CCC[C@@H]1C)C(=O)O (stereo not given in full),9 nM,6.1 nM,–
CCCC(NC(=O)[C@@H](Cc1c(C#N)[nH]c2ccccc12)NC(=O)C(NC(=O)N1[C@H](C)CCC[C@@H]1C)C(C)C)C(=O)O (stereo not given in full),3000 nM,5.6 nM,–
CCCCC(NC(=O)[C@@H](Cc1c(Cl)[nH]c2ccccc12)NC(=O)C(NC(=O)N1[C@H](C)CCC[C@@H]1C)C1CC1)C(=O)O (stereo not given in full),9.3 nM,1.3 nM,–
CSCCC(NC(=O)[C@@H](Cc1c(C)[nH]c2ccccc12)NC(=O)C(NC(=O)N1[C@H](C)CCC[C@@H]1C)C1CC1)C(=O)O (stereo not given in full),1 nM,2.9 nM,IC50 [4]: 3 nM; IC50 [5]: 4 nM
CCCCC(NC(=O)[C@@H](Cc1c(Br)[nH]c2ccccc12)NC(=O)C(CC(C)C)NC(=O)N1CCCCC1)C(=O)O (stereo not given in full),26 nM,110 nM,–
CSCCC(NC(=O)[C@@H](Cc1c(Br)[nH]c2ccccc12)NC(=O)C(CC(C)C)NC(=O)N1[C@H](C)CCC[C@@H]1C)C(=O)O (stereo not given in full),2.2 nM,4.5 nM,–
CSCCC(NC(=O)[C@@H](Cc1c(C)[nH]c2ccccc12)NC(=O)C(CC(C)C)NC(=O)N1[C@H](C)CCC[C@@H]1C)C(=O)O (stereo not given in full),8 nM,13 nM,–
Cc1[nH]c2ccccc2c1C[C@@H](NC(=O)C(CC(C)C)NC(=O)N1[C@H](C)CCC[C@@H]1C)C(=O)NC(Cc1c[nH]cn1)C(=O)O (stereo not given in full),2.8 nM,99 nM,–
CCCC(NC(=O)[C@@H](Cc1c(Br)[nH]c2ccccc12)NC(=O)C(CC(C)C)NC(=O)N1[C@H](C)CCC[C@@H]1C)C(=O)O (stereo not given in full),9.2 nM,2.1 nM,–
CCCCC(NC(=O)[C@@H](Cc1c(C#N)[nH]c2ccccc12)NC(=O)C(CC(C)C)NC(=O)N1[C@H](C)CCC[C@@H]1C)C(=O)O (stereo not given in full),470 nM,1.6 nM,–

SMILES,IC50 [1],IC50 [2],also measured
CCCCC(NC(=O)[C@@H](Cc1c(Br)[nH]c2ccccc12)NC(=O)C(CC(C)C)NC(=O)N1CCCCC1C)C(=O)O (stereo not given in full),8.1 nM,34 nM,–
Cc1[nH]c2ccccc2c1C[C@@H](NC(=O)C(NC(=O)N1[C@H](C)CCC[C@@H]1C)C1CC1)C(=O)NC(Cc1c[nH]cn1)C(=O)O (stereo not given in full),4.8 nM,170 nM,–
CC(C)CC(NC(=O)[C@@H](Cc1c(Br)[nH]c2ccccc12)NC(=O)C(CC(C)C)NC(=O)N1[C@H](C)CCC[C@@H]1C)C(=O)O (stereo not given in full),21 nM,14 nM,–
CCCCC(NC(=O)[C@@H](Cc1c(CC)[nH]c2ccccc12)NC(=O)C(CC(C)C)NC(=O)N1[C@H](C)CCC[C@@H]1C)C(=O)O (stereo not given in full),180 nM,5 nM,–
CCCCC(NC(=O)[C@@H](Cc1c(Cl)[nH]c2ccccc12)NC(=O)C(CC(C)C)NC(=O)N1[C@H](C)CCC[C@@H]1C)C(=O)O (stereo not given in full),15 nM,5.6 nM,–
CCCCC(NC(=O)[C@@H](Cc1c(Br)[nH]c2ccccc12)NC(=O)C(CC(C)C)NC(=O)N1[C@H](C)CCC[C@@H]1C)C(=O)O (stereo not given in full),5.6 nM,2.5 nM,–
CCCCC(NC(=O)[C@@H](Cc1c(Cl)[nH]c2ccccc12)NC(=O)C(CC1CC1)NC(=O)N1[C@H](C)CCC[C@@H]1C)C(=O)O (stereo not given in full),14 nM,6.2 nM,–
CCCSCC(NC(=O)[C@@H](Cc1c(Br)[nH]c2ccccc12)NC(=O)C(CC(C)C)NC(=O)N1[C@H](C)CCC[C@@H]1C)C(=O)O (stereo not given in full),2.4 nM,1.9 nM,–
CCCCC(NC(=O)[C@@H](Cc1c(Cl)[nH]c2ccccc12)NC(=O)C(NC(=O)N1[C@H](C)CCC[C@@H]1C)C1CCCC1)C(=O)O (stereo not given in full),46 nM,2.7 nM,–
CC(C)CC(NC(=O)N1[C@H](C)CCC[C@@H]1C)C(=O)N[C@H](Cc1c(Br)[nH]c2ccccc12)C(=O)NC(Cc1c[nH]c2ccccc12)C(=O)O (stereo not given in full),6.7 nM,1100 nM,–
CCCCC(NC(=O)[C@@H](Cc1c(Br)[nH]c2ccccc12)NC(=O)C(CC(C)C)NC(=O)N1CCCC1)C(=O)O (stereo not given in full),160 nM,2700 nM,–
CCCCC(NC(=O)[C@@H](Cc1c(C)[nH]c2ccccc12)NC(=O)C(CC(C)C)NC(=O)N1[C@H](C)CCC[C@@H]1C)C(=O)O (stereo not given in full),9.6 nM,13 nM,–
CCCCC(NC(=O)[C@@H](Cc1c(Br)[nH]c2ccccc12)NC(=O)C(CC(C)C)NC(=O)N1CCCCCC1)C(=O)O (stereo not given in full),9.1 nM,28 nM,–
CCCCC(NC(=O)[C@@H](Cc1c(C)[nH]c2ccccc12)NC(=O)C(NC(=O)N1[C@H](C)CCC[C@@H]1C)C1CC1)C(=O)O (stereo not given in full),5.7 nM,2.9 nM,–
CCCCC(NC(=O)[C@@H](Cc1c(Br)[nH]c2ccccc12)NC(=O)C(CC(C)C)NC(=O)N1CCCCCCC1)C(=O)O (stereo not given in full),27 nM,26 nM,–
C=CCC(NC(=O)[C@@H](Cc1c(Br)[nH]c2ccccc12)NC(=O)C(CC(C)C)NC(=O)N1[C@H](C)CCC[C@@H]1C)C(=O)O (stereo not given in full),9.8 nM,4.2 nM,–
CCCCC(NC(=O)[C@@H](Cc1c(C#N)[nH]c2ccccc12)NC(=O)C(NC(=O)N1[C@H](C)CCC[C@@H]1C)C(C)C(C)C)C(=O)O (stereo not given in full),810 nM,7.1 nM,–
CCCCC(NC(=O)[C@@H](Cc1c(Cl)[nH]c2ccccc12)NC(=O)C(CCC)NC(=O)N1[C@H](C)CCC[C@@H]1C)C(=O)O (stereo not given in full),20 nM,7.9 nM,–
